Source: ChEMBL document CHEMBL1158703, “Psychopharmacological profile of the alkaloid psychollatine as a 5HT2A/C serotonin modulator” (2005)
The source made the active and inactive calls.

Columns and labels:
[1] = species: Mus musculus; assay: Anticonvulsant activity against CF1 mouse assessed as protection against PTZ-induced convulsions for 60 mins; format: functional, organism-based
Outline: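 Male adult CF1 mice (n = 10/group) dosed i.p.; 30 min later pentylenetetrazol 88 mg/kg s.c. Each mouse placed alone in an acrylic chamber and watched 60 min for clonic convulsions lasting over 3 s. Read-out is the fraction of mice convulsing, analysed by Fisher's exact test.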

[2] = system: Mus musculus; assay: Antidepressant activity in CF1 mouse assessed as decrease in duration of immobility at 3 mg/kg during final 4 mins of the 6 mins session by forced swimming test; format: functional
Outline: (§1)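 Male adult CF1 mice given i.p. doses in saline (pH 7.0), N = 10. Each mouse swam 6 min in a 30 cm-diameter cylinder holding 20 cm of water at 25 ± 1 °C. Immobility was timed over the last 4 min. Values are mean ± SEM, analysed by ANOVA against saline.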

[3] = system: Mus musculus; assay: Antidepressant activity in CF1 mouse assessed as decrease in duration of immobility at 7.5 mg/kg during final 4 mins of the 6 mins session by forced swimming test; format: functional; outline: as §1
[4] = system: Mus musculus; assay: Antidepressant activity in CF1 mouse assessed as decrease in duration of immobility at 10 mg/kg during final 4 mins of the 6 mins session by forced swimming test; format: functional, organism-based; parameters: dose 10 mg/kg; outline: as §1
[5] = system: Mus musculus; assay: Anxiolytic activity against CF1 mouse assessed as suppression of oxotremorine-treated tremors at 10 mg/kg; format: functional, organism-based; parameters: dose 10 mg/kg
Outline: (§2)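 Male CF1 mice were given the test drug i.p. in saline 30 min before oxotremorine 0.5 mg/kg. Each mouse was then placed alone in an acrylic cage for observation of tremor. Values are median (interquartile range), analysed by Kruskal–Wallis then Mann–Whitney U against saline + oxotremorine.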

[6] = system: Mus musculus; assay: Anxiolytic activity against CF1 mouse assessed as suppression of oxotremorine-treated tremors at 30 mg/kg; format: functional, organism-based; parameters: dose 30 mg/kg; outline: as §2
[7] = system: Mus musculus; assay: Anxiolytic activity against CF1 mouse assessed as suppression of oxotremorine-treated tremors at 100 mg/kg; format: functional, organism-based; parameters: dose 100 mg/kg; outline: as §2
[8] = system: Mus musculus; assay: Effect on short term memory of CF1 mouse assessed as reduction in latency during aquisition at 100 mg/kg by passive avoidance test; format: functional
Outline: (§3)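 Step-down inhibitory avoidance in male CF1 mice with i.p. dosing 30 min before training. Stepping down during training gave a 0.3 mA scrambled foot shock for 15 s. The latency to step down during training was recorded, with no exclusion criterion applied. N = 20 per group; values are median (interquartile range).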

[9] = system: Mus musculus; assay: Effect on short term memory of CF1 mouse assessed as reduction in step down latency at 7.5 mg/kg by passive avoidance test; format: functional
[10] = system: Mus musculus; assay: […] of CF1 mouse assessed as reduction in step down latency at 10 mg/kg by passive avoidance test; format: functional
[11] = system: Mus musculus; assay: Effect on long term memory of CF1 mouse assessed as reduction in latency during aquisition at 7.5 mg/kg by passive avoidance test; format: functional; outline: as §3
[12] = system: Mus musculus; assay: Effect on long term memory of CF1 mouse assessed as reduction in step down latency at 100 mg/kg by passive avoidance test; format: functional
Outline: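 Step-down inhibitory avoidance in male CF1 mice dosed i.p. immediately after training, during which a 0.3 mA foot shock for 15 s followed stepping down. Test step-down latency was recorded 24 h later without shock, with a 300 s cutoff. N = 20 per group; values are median (interquartile range).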

[13] = system: Mus musculus; assay: Anxiolytic activity against CF1 mouse assessed as reduction in number in head dips at 200 mg/kg after 30 mins by hole-board assay; format: functional, organism-based; parameters: dose 200 mg/kg
Outline: (§4)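 Hole-board set 15 cm high and divided into 16 squares, with photocells counting head-dips. Male CF1 mice were dosed i.p. and placed centrally 30 min later under dim light. Over 5 min, head-dips, rearings and squares crossed were counted. Values are mean ± SEM (N = 15), analysed by one-way ANOVA then SNK.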

[14] = system: Mus musculus; assay: Anxiolytic activity against CF1 mouse assessed as increase in number of crossings at 7.5 mg/kg after 30 mins by hole-board assay; format: functional, organism-based; parameters: dose 7.5 mg/kg; outline: as §4
[15] = system: Mus musculus; assay: Anxiolytic activity against CF1 mouse assessed as increase in number of head dips at 15 mg/kg after 30 mins by hole-board assay; format: functional, organism-based; parameters: dose 15 mg/kg; outline: as §4
[16] = system: Mus musculus; assay: Anxiolytic activity against CF1 mouse assessed as increase in number of crossings at 15 mg/kg after 30 mins by hole-board assay; format: functional, organism-based; parameters: dose 15 mg/kg; outline: as §4
[17] = system: Mus musculus; assay: Anxiolytic activity against CF1 mouse assessed as increase in number of rearings at 15 mg/kg after 30 mins by hole-board assay; format: functional, organism-based; parameters: dose 15 mg/kg; outline: as §4
[18] = system: Mus musculus; assay: Antidepressant activity in CF1 mouse assessed as decrease in duration of immobility at 30 mg/kg during final 4 mins of the 6 mins session by forced swimming test; format: functional, organism-based; parameters: dose 30 mg/kg; outline: as §1
[19] = system: Mus musculus; assay: […] of CF1 mouse assessed as reduction in step down latency at 3 mg/kg by passive avoidance test; format: functional
[20] = system: Mus musculus; assay: Anxiolytic activity against CF1 mouse assessed as increase in number of head dips at 7.5 mg/kg after 30 mins in presence of ritanserin by hole-board assay; format: functional, organism-based; parameters: dose 7.5 mg/kg
Outline: (§5)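 Male CF1 mice received ritanserin 2 mg/kg i.p. in 10% DMSO 30 min before the test drug at 7.5 mg/kg i.p. The 5 min hole-board session began 30 min later, counting head-dips, crossings and rearings. Values are mean ± SEM (N = 8-14), analysed by ANOVA/SNK.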

[21] = system: Mus musculus; assay: Anxiolytic activity against CF1 mouse assessed as increase in number of crossings at 7.5 mg/kg after 30 mins in presence of ritanserin by hole-board assay; format: functional, organism-based; parameters: dose 7.5 mg/kg; outline: as §5
[22] = system: Mus musculus; assay: Anxiolytic activity against CF1 mouse assessed as increase in time spent in light compartment at 7.5 mg/kg for 5 mins; format: functional, organism-based; parameters: dose 7.5 mg/kg
Outline: (§6)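 Light/dark box with a black, room-lit small compartment and a white large compartment lit at 400 lx. Male CF1 mice were acclimated at least 1 h under dim red light and dosed i.p. 30 min before testing. Recorded were latency to first entry and time spent in the light area. Values are mean ± SEM (N = 19-22), analysed by one-way ANOVA then SNK.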

[23] = system: Mus musculus; assay: Anxiolytic activity against CF1 mouse assessed as increase in latency to enter in the dark compartment 7.5 mg/kg for 5 mins; format: functional, organism-based; parameters: dose 7.5 mg/kg; outline: as §6
[24] = system: Mus musculus; assay: Anxiolytic activity against CF1 mouse assessed as increase in time spent in light compartment at 7.5 mg/kg in presence of ritanserin for 5 mins; format: functional, organism-based; parameters: dose 7.5 mg/kg
Outline: (§7)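 Male CF1 mice received ritanserin 2 mg/kg i.p. (in 10% DMSO) 30 min before the test drug at 7.5 mg/kg i.p. The light/dark test followed 30 min later, scoring latency to first entry and time in the light compartment. Values are mean ± SEM (N = 8-10), analysed by one-way ANOVA/SNK.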

[25] = system: Mus musculus; assay: Anxiolytic activity against CF1 mouse assessed as increase in latency to enter in the dark compartment 7.5 mg/kg in presence of ritanserin for 5 mins; format: functional, organism-based; parameters: dose 7.5 mg/kg; outline: as §7
[26] = system: Mus musculus; assay: Potentiation of pentobarbital-induced sleeping time in CF1 mouse at 100 mg/kg; format: functional, organism-based; parameters: dose 100 mg/kg
Outline: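 Male CF1 mice (N = 9-12) were dosed i.p. and given sodium pentobarbital 40 mg/kg i.p. 30 min later. Sleeping time was recorded as the interval from loss to recovery of the righting reflex. Values are mean ± SEM, analysed by ANOVA against controls.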

[27] = system: Mus musculus; assay: Effect on locomotory activity in CF1 mouse assessed as change in spontaneous activity at 0.75 and 0.85 mg/kg; format: functional, organism-based; parameters: dose 0.85 mg/kg
Outline: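 Mice were habituated singly for 10 min in photocell activity cages and then dosed i.p. Diazepam was given in 10% propylene glycol. After 30 min, crossings were recorded for 15 min. n = 10–16, ANOVA then SNK.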

COC(=O)C1=CO[C@@H](O[C@H]2O[C@H](CO)[C@@H](O)[C@H](O)[C@H]2O)[C@@H]2C([C@@H]3NCCc4c3[nH]c3ccccc43)=CC[C@H]12 [PSYCHOLLATINE]
Activity [1]: inactive | Activity [2]: 48.88 s | Activity [3]: 56.41 s | Activity [4]: inactive | Activity [5]: Active | Activity [6]: Active | Activity [7]: Active | Activity [8]: 6.8 s | Activity [9]: 9.6 s | Activity [10]: 11.55 s | Activity [11]: 13.4 s | Activity [12]: 9.5 s | Activity [13]: Active | Activity [14]: Active | Activity [15]: Active | Activity [16]: Active | Activity [17]: Active | Activity [18]: inactive | Activity [19]: 11.8 s | Activity [20]: inactive | Activity [21]: inactive | Activity [22]: Active | Activity [23]: Active | Activity [24]: inactive | Activity [25]: inactive | Activity [26]: Active | Activity [27]: inactive
